{
  "source": "paper PMC6007964",
  "about": "(Biochemistry, 2018)",
  "key": {"VIM-2 [1]": {"target": "T1, VIM-2 (Escherichia coli, UniProt Q5U7L7)", "assay": "IC50 assay, nitrocefin hydrolysis, 10 min preincubation", "assay_type": "biochemical"}, "IMP-1 [2]": {"target": "T2, IMP-1 (Serratia marcescens, UniProt P52699)", "T2 sequence (P52699 19-246, looked up)": "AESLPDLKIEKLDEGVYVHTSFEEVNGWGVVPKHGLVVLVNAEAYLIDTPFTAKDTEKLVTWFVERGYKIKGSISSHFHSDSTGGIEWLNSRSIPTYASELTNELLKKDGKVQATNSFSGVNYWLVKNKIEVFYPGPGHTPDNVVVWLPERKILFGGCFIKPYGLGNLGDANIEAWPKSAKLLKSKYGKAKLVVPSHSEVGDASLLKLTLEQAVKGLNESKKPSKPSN", "assay": "IC50 assay, nitrocefin hydrolysis, 10 min preincubation", "assay_type": "biochemical"}, "L1 [3]": {"target": "T3, L1 (Stenotrophomonas maltophilia, UniProt P52700)", "T3 sequence (P52700 34-290)": "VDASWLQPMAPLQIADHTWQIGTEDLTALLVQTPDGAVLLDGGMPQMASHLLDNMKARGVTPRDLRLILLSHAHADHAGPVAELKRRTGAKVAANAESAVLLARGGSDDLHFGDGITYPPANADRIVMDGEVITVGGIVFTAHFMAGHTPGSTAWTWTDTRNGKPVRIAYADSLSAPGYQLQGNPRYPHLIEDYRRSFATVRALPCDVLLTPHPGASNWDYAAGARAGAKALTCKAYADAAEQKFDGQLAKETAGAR", "assay": "IC50 assay, nitrocefin hydrolysis, 10 min preincubation", "assay_type": "biochemical, S. maltophilia"}, "VIM-2 [4]": {"target": "T1, VIM-2", "assay": "Ki determination, slow-binding progress curves with nitrocefin", "assay_type": "biochemical", "procedure,_shortened": "(§1)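 Enzyme was added to nitrocefin in excess, with inhibitor dilutions spanning the variable-rate range: IMP-1 60 pM with 25 μM nitrocefin, VIM-2 39.2 pM with 100 μM, NDM-1 600 pM with 15 μM, L1 308 pM with 50 μM. Buffer was 50 mM HEPES pH 7.2, 50 μg/mL BSA, 0.01% Triton X-100, read at 482 nm and 30 °C for 10 min. Progress curves gave kobs; a linear fit of kobs versus [I] gave k–0 and Kiapp, then Ki.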"}, "NDM-1 [5]": {"target": "T4, NDM-1 (Klebsiella pneumoniae, UniProt C7C422)", "T4 sequence (C7C422 29-270, looked up, species assumed)": "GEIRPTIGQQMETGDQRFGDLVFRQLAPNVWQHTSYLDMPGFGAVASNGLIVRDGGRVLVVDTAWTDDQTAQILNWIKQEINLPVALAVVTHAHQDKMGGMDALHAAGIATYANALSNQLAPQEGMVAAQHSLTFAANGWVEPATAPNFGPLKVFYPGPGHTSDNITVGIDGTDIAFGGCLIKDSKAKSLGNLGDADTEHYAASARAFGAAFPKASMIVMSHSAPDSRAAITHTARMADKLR", "assay": "Ki determination, slow-binding progress curves with nitrocefin", "assay_type": "biochemical", "procedure,_shortened": "as §1"}, "IMP-1 [6]": {"target": "T2, IMP-1", "assay": "Ki determination, slow-binding progress curves with nitrocefin", "assay_type": "biochemical", "procedure,_shortened": "as §1"}, "L1 [7]": {"target": "T3, L1", "assay": "Ki determination, slow-binding progress curves with nitrocefin", "assay_type": "biochemical, S. maltophilia", "procedure,_shortened": "as §1"}, "NDM-1 [8]": {"target": "T4, NDM-1", "assay": "IC50 assay, nitrocefin hydrolysis, 10 min preincubation", "assay_type": "biochemical"}, "[9]": {"tested_on": "MBLs (VIM-2, NDM-1, IMP-1, L1)", "assay": "IC50 assay, summary over the MBLs tested", "assay_type": "biochemical"}, "[10]": {"tested_on": "K. pneumoniae UWB116 (NDM-1)", "conditions": "NDM-1-producing K. pneumoniae clinical isolate, cited from earlier work"}, "[11]": {"tested_on": "E. coli MG1655 vector only", "assay": "Meropenem MIC, broth microdilution", "assay_type": "cell-based", "conditions": "Escherichia coli, MG1655, read-out: Meropenem MIC"}, "E. coli MG1655 IMP-1": {"tested_on": "E. coli MG1655 IMP-1", "assay": "Meropenem MIC, broth microdilution", "assay_type": "cell-based", "conditions": "Escherichia coli, MG1655, read-out: Meropenem MIC"}, "E. coli MG1655 VIM-1": {"tested_on": "E. coli MG1655 VIM-1", "assay": "Meropenem MIC, broth microdilution", "assay_type": "cell-based", "conditions": "Escherichia coli, MG1655, read-out: Meropenem MIC"}, "E. coli MG1655 NDM-1": {"tested_on": "E. coli MG1655 NDM-1", "assay": "Meropenem MIC, broth microdilution", "assay_type": "cell-based", "conditions": "Escherichia coli, MG1655, read-out: Meropenem MIC"}, "K. pneumoniae Ecl8 NDM-1": {"tested_on": "K. pneumoniae Ecl8 NDM-1", "assay": "Meropenem MIC, broth microdilution", "assay_type": "cell-based", "conditions": "Klebsiella pneumoniae, ECL8NDM1, read-out: Meropenem MIC"}, "C. freundii D571 NDM-1": {"tested_on": "C. freundii D571 NDM-1", "assay": "Meropenem MIC, broth microdilution", "assay_type": "cell-based", "conditions": "Citrobacter freundii, D571NDM1, read-out: Meropenem MIC"}, "[12]": {"tested_on": "En. aerogenes 15-8358A NDM-1", "assay": "Meropenem MIC, broth microdilution", "assay_type": "cell-based", "conditions": "Klebsiella aerogenes, read-out: Meropenem MIC"}, "[13]": {"tested_on": "P. aeruginosa UWB41 (VIM-2)", "assay": "Meropenem MIC, broth microdilution, clinical strain", "assay_type": "cell-based", "conditions": "Pseudomonas aeruginosa, read-out: Meropenem MIC"}, "P. putida #UWB24 (VIM-2)": {"tested_on": "P. putida #UWB24 (VIM-2)", "assay": "Meropenem MIC, broth microdilution, clinical strain", "assay_type": "cell-based", "conditions": "in the absence of inhibitor"}, "[14]": {"tested_on": "P. aeruginosa UWB78 (VIM-2)", "assay": "Meropenem MIC, broth microdilution, clinical strain", "assay_type": "cell-based", "conditions": "in the absence of inhibitor"}, "[15]": {"tested_on": "S. maltophilia K279a (L1, L2)", "assay": "Meropenem MIC, broth microdilution, clinical strain", "assay_type": "cell-based", "conditions": "Stenotrophomonas maltophilia, read-out: Meropenem MIC"}, "[16]": {"tested_on": "S. maltophilia JKWZP (L1, L2)", "assay": "Meropenem MIC, broth microdilution, RND pump knockout strain", "assay_type": "cell-based", "conditions": "Stenotrophomonas maltophilia, read-out: Meropenem MIC"}, "[17]": {"tested_on": "non-MBL-producing K. pneumoniae", "conditions": "non-MBL-producing strain; cited from earlier work"}, "[18]": {"tested_on": "non-MBL-producing C. freundii", "conditions": "non-MBL-producing strain; cited from earlier work"}, "[19]": {"tested_on": "non-MBL-producing En. aerogenes", "conditions": "non-MBL-producing strain; cited from earlier work"}},
  "note": "Read-outs that look alike come from different tables or passages of the source.",
  "data": [
    {"compound": "O=C(O)c1cccc(C(O)P(=O)(O)O)n1", "note": "(stereo not shown) [3b, 6-[hydroxy(phosphono)methyl]picolinic acid]", "values": [
      {"measurement": "IC50", "setting": "VIM-2 [1]", "value": 1.9, "unit": "µM"},
      {"measurement": "IC50", "setting": "IMP-1 [2]", "value": 7.2, "unit": "µM"},
      {"measurement": "IC50", "setting": "L1 [3]", "value": 2.05, "unit": "µM"},
      {"measurement": "Ki", "setting": "VIM-2 [4]", "value": "0.61 ± 0.04", "unit": "µM"},
      {"measurement": "Dissociative t1/2 = 2 / k-0", "setting": "VIM-2 [4]; VIM-2", "value": 6, "unit": "min"},
      {"measurement": "Ki", "setting": "NDM-1 [5]", "value": "0.078 ± 0.008", "unit": "µM"},
      {"measurement": "Ki", "setting": "IMP-1 [6]", "value": "1.5 ± 0.1", "unit": "µM"},
      {"measurement": "Ki", "setting": "L1 [7]", "value": "0.4 ± 0.1", "unit": "µM"}
    ]},
    {"compound": "O=C(O)c1cccc(C(N(Cc2ccccc2)C(=O)c2cccs2)P(=O)(O)O)n1", "note": "(stereo not shown) [3c, 6-[(N-benzyl-1-thiophen-2-ylformamido)(phosphono)methyl]picolinic acid]", "values": [
      {"measurement": "IC50", "setting": "VIM-2 [1]", "value": 0.464, "unit": "µM"},
      {"measurement": "IC50", "setting": "NDM-1 [8]", "value": 0.306, "unit": "µM"},
      {"measurement": "IC50", "setting": "IMP-1 [2]", "value": 2.91, "unit": "µM"},
      {"measurement": "IC50", "setting": "L1 [3]", "value": 1.57, "unit": "µM"},
      {"measurement": "potency compared to 3a", "setting": "L1 [3]; IC50, against L1", "value": "~0.9", "unit": "fold"},
      {"measurement": "Ki", "setting": "VIM-2 [4]", "value": "0.038 ± 0.009", "unit": "µM"},
      {"measurement": "Ki", "setting": "NDM-1 [5]", "value": "0.034 ± 0.006", "unit": "µM"},
      {"measurement": "Ki", "setting": "IMP-1 [6]", "value": "0.4 ± 0.2", "unit": "µM"},
      {"measurement": "Dissociative t1/2 = 2 / k-0", "setting": "IMP-1 [6]; IMP-1", "value": 25, "unit": "min"},
      {"measurement": "Ki", "setting": "L1 [7]", "value": "0.4 ± 0.1", "unit": "µM"},
      {"measurement": "improved potency compared to 3a", "setting": "[9]; IC50, against NDM-1, VIM-2 and IMP-1", "value": "1.2–2.8 fold"},
      {"measurement": "IC50", "setting": "[9]; read-out: IC50, range, against NDM-1, VIM-2 and IMP-1", "value": "0.306 to 2.91", "unit": "µM"}
    ]},
    {"compound": "N[C@H](CN[C@H](CN[C@@H](CC(=O)O)C(=O)O)C(=O)O)C(=O)O", "note": "[AMA, aspergillomarasmine A]", "values": [
      {"measurement": "Meropenem MIC", "setting": "[10]; in the presence of 16 mg/L AMA", "value": 0.25, "unit": "µg/mL"},
      {"measurement": "Meropenem MIC", "setting": "[10]; in the presence of 32 mg/L AMA", "value": "< 0.125", "unit": "µg/mL"}
    ]},
    {"compound": "C[C@@H](O)[C@H]1C(=O)N2C(C(=O)O)=C(S[C@@H]3CN[C@H](C(=O)N(C)C)C3)[C@H](C)[C@H]12", "note": "[Meropenem]", "values": [
      {"measurement": "MIC", "setting": "[11]", "value": "< 0.25", "unit": "µg/mL"},
      {"measurement": "MIC", "setting": "E. coli MG1655 IMP-1", "value": 16, "unit": "µg/mL"},
      {"measurement": "MIC", "setting": "E. coli MG1655 VIM-1", "value": 4, "unit": "µg/mL"},
      {"measurement": "MIC", "setting": "E. coli MG1655 NDM-1", "value": "> 256", "unit": "µg/mL"},
      {"measurement": "MIC", "setting": "K. pneumoniae Ecl8 NDM-1", "value": "> 256", "unit": "µg/mL"},
      {"measurement": "MIC", "setting": "C. freundii D571 NDM-1", "value": 32, "unit": "µg/mL"},
      {"measurement": "MIC", "setting": "[12]", "value": 64, "unit": "µg/mL"},
      {"measurement": "MIC", "setting": "[13]", "value": 128, "unit": "µg/mL"},
      {"measurement": "Meropenem MIC", "setting": "P. putida #UWB24 (VIM-2)", "value": 64, "unit": "mg L^–1"},
      {"measurement": "Meropenem MIC", "setting": "[14]", "value": 64, "unit": "mg L^–1"},
      {"measurement": "MIC", "setting": "[15]", "value": 16, "unit": "µg/mL"},
      {"measurement": "MIC", "setting": "[16]", "value": 32, "unit": "µg/mL"},
      {"measurement": "Meropenem MIC", "setting": "[17]", "value": "≤ 0.25", "unit": "µg/mL"},
      {"measurement": "Meropenem MIC", "setting": "[18]", "value": 0.06, "unit": "µg/mL"},
      {"measurement": "Meropenem MIC", "setting": "[19]", "value": 0.06, "unit": "µg/mL"}
    ]},
    {"compound": "O=C(O)c1ccccn1", "note": "[compound 1, 2-picolinic acid]", "values": [
      {"measurement": "IC50", "setting": "VIM-2 [1]", "value": 32.2, "unit": "µM"},
      {"measurement": "IC50", "setting": "NDM-1 [8]", "value": "> 100", "unit": "µM"},
      {"measurement": "IC50", "setting": "IMP-1 [2]", "value": "> 100", "unit": "µM"},
      {"measurement": "IC50", "setting": "L1 [3]", "value": "> 100", "unit": "µM"}
    ]},
    {"compound": "Cc1cccc(C(=O)O)n1", "note": "[compound 2, 6-methylpicolinic acid]", "values": [
      {"measurement": "IC50", "setting": "VIM-2 [1]", "value": "> 100", "unit": "µM"},
      {"measurement": "IC50", "setting": "NDM-1 [8]", "value": "> 100", "unit": "µM"},
      {"measurement": "IC50", "setting": "IMP-1 [2]", "value": "> 100", "unit": "µM"},
      {"measurement": "IC50", "setting": "L1 [3]", "value": "> 100", "unit": "µM"}
    ]},
    {"compound": "O=P(O)(O)Cc1ccccn1", "note": "[compound 4, (pyridin-2-ylmethyl)phosphonic acid]", "values": [
      {"measurement": "IC50", "setting": "VIM-2 [1]", "value": 171, "unit": "µM"},
      {"measurement": "IC50", "setting": "NDM-1 [8]", "value": "> 1000", "unit": "µM"},
      {"measurement": "IC50", "setting": "IMP-1 [2]", "value": "> 100", "unit": "µM"},
      {"measurement": "IC50", "setting": "L1 [3]", "value": "> 1000", "unit": "µM"}
    ]}
  ]
}
